The source of these data is ChEMBL document CHEMBL1126061, “Cyclic RGD peptide analogues as antiplatelet antithrombotics” (J Med Chem, 1992).

*1 amine or outer side, *2 acyl side, *3 side chain or, on linkers, in order; H or OH if unused. Where a SMILES comes first, the peptide text is derived from it. Bridges are numbered along the chain shown (N, C = ends). [ ]: non-standard residue; d: D form. Cys(O)(CH2CO) = O=C([C@H](C[S+]([O-])CC(=O)[*:3])N[*:1])[*:2]; X1 = C[C@@H](O)[C@@H](C(=O)[*:2])N(c1cccc(CC[*:3])c1)[*:1]; X2 = C[C@H](O)[C@H](C(=O)[*:2])N(c1cccc(CC[*:3])c1)[*:1]

The target in the test is Integrin alpha-IIb/beta-3 (Homo sapiens, UniProt P05106+P08514). Put plainly: The compound was tested for the inhibition of fibrinogen receptor. Type of test: protein-complex assay. The essentials:
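Solid-phase ELISA: human fibrinogen (10 µg/mL) coated, BSA-blocked; samples plus purified human platelet GPIIbIIIa (40 µg/mL) incubated 1 h at room temperature. Bound receptor detected with anti-GPIIbIIIa antibody AP3 (1 µg/mL, 1 h), then goat anti-mouse HRP (1 h); OPD/H2O2 at pH 5, stopped with H2SO4, absorbance 492-405 nm. IC50 from four-parameter fit; n ≥ 3.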

Chain of Integrin alpha-IIb/beta-3 (P05106 27-788 limits assumed): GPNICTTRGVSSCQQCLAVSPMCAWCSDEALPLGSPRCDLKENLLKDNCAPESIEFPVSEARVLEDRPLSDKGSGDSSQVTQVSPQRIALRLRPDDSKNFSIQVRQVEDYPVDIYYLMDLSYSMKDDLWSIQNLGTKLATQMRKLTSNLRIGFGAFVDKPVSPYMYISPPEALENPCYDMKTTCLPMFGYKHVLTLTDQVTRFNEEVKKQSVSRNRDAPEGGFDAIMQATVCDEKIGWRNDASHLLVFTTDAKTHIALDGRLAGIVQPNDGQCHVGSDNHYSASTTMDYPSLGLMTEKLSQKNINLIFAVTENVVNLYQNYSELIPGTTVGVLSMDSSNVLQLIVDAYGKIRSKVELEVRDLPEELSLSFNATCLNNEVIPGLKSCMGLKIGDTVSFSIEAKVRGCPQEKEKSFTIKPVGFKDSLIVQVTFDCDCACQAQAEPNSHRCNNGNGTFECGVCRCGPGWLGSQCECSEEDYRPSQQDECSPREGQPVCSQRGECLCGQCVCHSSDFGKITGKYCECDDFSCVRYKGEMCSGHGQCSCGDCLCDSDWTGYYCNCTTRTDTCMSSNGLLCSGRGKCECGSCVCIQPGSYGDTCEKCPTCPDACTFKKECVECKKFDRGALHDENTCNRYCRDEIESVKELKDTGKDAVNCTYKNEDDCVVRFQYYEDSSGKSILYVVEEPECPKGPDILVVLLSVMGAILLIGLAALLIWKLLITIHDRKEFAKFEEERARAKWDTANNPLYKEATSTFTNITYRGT
Chain of Integrin alpha-IIb/beta-3 (P08514 32-887 limits assumed): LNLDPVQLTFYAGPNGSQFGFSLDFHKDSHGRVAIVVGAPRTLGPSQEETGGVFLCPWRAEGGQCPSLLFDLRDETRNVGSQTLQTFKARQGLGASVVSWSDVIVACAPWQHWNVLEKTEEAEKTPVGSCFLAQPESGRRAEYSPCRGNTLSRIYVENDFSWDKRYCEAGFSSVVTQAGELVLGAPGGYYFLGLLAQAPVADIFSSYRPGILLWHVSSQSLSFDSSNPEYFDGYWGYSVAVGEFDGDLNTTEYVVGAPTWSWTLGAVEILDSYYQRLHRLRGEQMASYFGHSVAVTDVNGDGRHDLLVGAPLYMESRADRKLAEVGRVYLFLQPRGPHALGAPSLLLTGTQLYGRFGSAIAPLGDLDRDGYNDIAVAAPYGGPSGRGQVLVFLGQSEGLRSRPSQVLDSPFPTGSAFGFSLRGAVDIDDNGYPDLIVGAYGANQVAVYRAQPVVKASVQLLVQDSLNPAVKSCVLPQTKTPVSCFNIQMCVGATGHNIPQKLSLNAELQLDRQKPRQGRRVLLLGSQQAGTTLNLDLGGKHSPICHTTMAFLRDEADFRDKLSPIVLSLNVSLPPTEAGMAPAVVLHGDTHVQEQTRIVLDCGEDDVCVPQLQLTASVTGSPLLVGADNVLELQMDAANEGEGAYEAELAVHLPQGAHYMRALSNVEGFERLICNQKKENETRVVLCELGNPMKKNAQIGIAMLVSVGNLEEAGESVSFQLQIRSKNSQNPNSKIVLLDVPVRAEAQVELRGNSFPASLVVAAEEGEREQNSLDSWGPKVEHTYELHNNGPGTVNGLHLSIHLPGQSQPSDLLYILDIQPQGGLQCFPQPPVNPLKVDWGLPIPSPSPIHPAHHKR
Chain of Integrin alpha-IIb/beta-3 (P08514 891-1039 limits assumed): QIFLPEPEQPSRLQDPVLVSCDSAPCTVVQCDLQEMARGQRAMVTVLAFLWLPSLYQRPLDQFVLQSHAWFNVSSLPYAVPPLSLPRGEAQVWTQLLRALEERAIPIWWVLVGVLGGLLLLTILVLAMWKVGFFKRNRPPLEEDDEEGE

For `CC[C@@H](C)[C@H]1NC(=O)CSC[C@@H](C(=O)O)NC(=O)[C@H](CC(=O)O)NC(=O)CNC(=O)[C@H](CCCN=C(N)N)NC1=O`, 0.018 µM corresponded to half-maximal inhibition (IC50).
Regarding `C[C@H](O)[C@H]1NC(=O)CSC[C@@H](C(=O)O)NC(=O)[C@H](CC(=O)O)NC(=O)CNC(=O)[C@H](CCCN=C(N)N)NC1=O`, the concentration for half-maximal inhibition (IC50) (as a rule, the concentration that inhibits the measured activity by half) is 0.0116 µM. This IC50 lies about 1.6-fold lower than the previous one.
With `C[C@@H](O)[C@@H]1NC(=O)CSC[C@@H](C(=O)O)NC(=O)[C@H](CC(=O)O)NC(=O)CNC(=O)[C@H](CCCN=C(N)N)NC1=O` the figure was 0.0013 µM; with `CC[C@H](C)[C@@H]1NC(=O)CSC[C@@H](C(=O)O)NC(=O)[C@H](CC(=O)O)NC(=O)CNC(=O)[C@H](CCCN=C(N)N)NC1=O`, 0.006 µM.
As to `CC(C)C[C@@H]1NC(=O)CSC[C@@H](C(=O)O)NC(=O)[C@H](CC(=O)O)NC(=O)CNC(=O)[C@H](CCCNC(=N)N)NC1=O`, half-maximal inhibition (IC50) was put at 0.003 µM.
With `CC(C)(C)C[C@H]1NC(=O)CSC[C@@H](C(=O)O)NC(=O)[C@H](CC(=O)O)NC(=O)CNC(=O)[C@H](CCCN=C(N)N)NC1=O` the figure was 0.022 µM; with `N=C(N)NCCC[C@@H]1NC(=O)[C@H](CC(=O)O)NC(=O)CSC[C@@H](C(=O)O)NC(=O)[C@H](CC(=O)O)NC(=O)CNC1=O`, 0.025 µM.
With `CC(C)(C)C[C@@H]1NC(=O)CSC[C@@H](C(=O)O)NC(=O)[C@H](CC(=O)O)NC(=O)CNC(=O)[C@H](CCCNC(=N)N)NC1=O` the figure was 0.0036 µM; with `N=C(N)NCCC[C@@H]1NC(=O)[C@H](CCC(=O)O)NC(=O)CSC[C@@H](C(=O)O)NC(=O)[C@H](CC(=O)O)NC(=O)CNC1=O`, 0.015 µM.
`N=C(N)NCCC[C@@H]1NC(=O)[C@@H](Cc2c[nH]c3ccccc23)NC(=O)CSC[C@@H](C(=O)O)NC(=O)[C@H](CC(=O)O)NC(=O)CNC1=O` gave an IC50 of 0.029 µM.
With `N=C(N)NCCC[C@@H]1NC(=O)[C@@H](CCCN)NC(=O)CSC[C@@H](C(=O)O)NC(=O)[C@H](CC(=O)O)NC(=O)CNC1=O` the figure was 0.031 µM.
The molecule `N=C(N)NCCC[C@@H]1NC(=O)CNC(=O)[C@@H](Cc2ccccc2)SC[C@@H](C(=O)O)NC(=O)[C@H](CC(=O)O)NC(=O)CNC1=O` returned an IC50 of 0.029 µM.
For `N=C(N)NCCC[C@@H]1NC(=O)[C@@H](Cc2ccccc2)NC(=O)CSC[C@@H](C(=O)O)NC(=O)[C@H](CC(=O)O)NC(=O)CNC1=O`, the 50% inhibitory concentration (IC50) came out at 0.035 µM.
As for `N=C(N)NCCC[C@@H]1NC(=O)[C@H](CO)NC(=O)CSC[C@@H](C(=O)O)NC(=O)[C@H](CC(=O)O)NC(=O)CNC1=O`, half-maximal inhibition (IC50) was put at 0.004 µM.
Molecule `NCCC[C@@H]1NC(=O)CSC[C@@H](C(=O)O)NC(=O)[C@H](CC(=O)O)NC(=O)CNC(=O)[C@H](CCCN=C(N)N)NC1=O` showed an IC50 of 0.0056 µM.
Consider `CC(C)C[C@H]1NC(=O)CSC[C@@H](C(=O)O)NC(=O)[C@H](CC(=O)O)NC(=O)CNC(=O)[C@H](CCCNC(=N)N)NC1=O`, for which 0.038 µM corresponded to half-maximal inhibition (IC50). This IC50 lies about 6.8-fold higher than the previous one.
`N=C(N)NCCC[C@@H]1NC(=O)[C@@H](Cc2ccc(O)cc2)NC(=O)CS(=O)(=O)C[C@@H](C(=O)O)NC(=O)[C@H](CC(=O)O)NC(=O)CNC1=O` came in with an IC50 of 0.0021 µM.
Molecule `N=C(N)NCCC[C@@H]1NC(=O)[C@@H](Cc2c[nH]cn2)NC(=O)CSC[C@@H](C(=O)O)NC(=O)[C@H](CC(=O)O)NC(=O)CNC1=O` registered an IC50 of 0.0068 µM. This IC50 is about 3.2-fold higher than that of the molecule before.
Turning to `N=C(N)NCCC[C@@H]1NC(=O)[C@H](Cc2ccccc2)NC(=O)CSC[C@@H](C(=O)O)NC(=O)[C@H](CC(=O)O)NC(=O)CNC1=O`, the IC50 was determined as 0.007 µM.
To `CSCC[C@@H]1NC(=O)CSC[C@@H](C(=O)O)NC(=O)[C@H](CC(=O)O)NC(=O)CNC(=O)[C@H](CCCNC(=N)N)NC1=O` belongs 0.004 µM.
As for `N=C(N)NCCC[C@@H]1NC(=O)c2cccc(c2)CSC[C@@H](C(=O)O)NC(=O)[C@H](CC(=O)O)NC(=O)CNC1=O`, the midpoint of inhibition, the IC50, lay at 0.019 µM.
To `N=C(N)NCCC[C@@H]1NC(=O)CNC(=O)CCSC[C@@H](C(=O)O)NC(=O)[C@H](CC(=O)O)NC(=O)CNC1=O` belongs 0.075 µM.
`NC(=O)CC[C@H]1NC(=O)CSC[C@@H](C(=O)O)NC(=O)[C@H](CC(=O)O)NC(=O)CNC(=O)[C@H](CCCN=C(N)N)NC1=O` displayed an IC50 of 0.11 µM.
In the case of `CC(C)[C@H]1NC(=O)CSC[C@@H](C(=O)O)NC(=O)[C@H](CC(=O)O)NC(=O)CNC(=O)[C@H](CCCNC(=N)N)NC1=O`, half-maximal inhibition (IC50) required 0.017 µM.
With `N=C(N)NCCC[C@@H]1NC(=O)[C@@H](CC(=O)O)NC(=O)CSC[C@@H](C(=O)O)NC(=O)[C@H](CC(=O)O)NC(=O)CNC1=O` the figure was 0.5 µM; with `N=C(N)NCCC[C@@H]1NC(=O)[C@H](Cc2c[nH]c3ccccc23)NC(=O)CSC[C@@H](C(=O)O)NC(=O)[C@H](CC(=O)O)NC(=O)CNC1=O`, 0.004 µM; with `NCCCC[C@@H]1NC(=O)CSC[C@@H](C(=O)O)NC(=O)[C@H](CC(=O)O)NC(=O)CNC(=O)[C@H](CCCN=C(N)N)NC1=O`, 0.0075 µM.
With `CC(C)[C@@H]1NC(=O)CSC[C@@H](C(=O)O)NC(=O)[C@H](CC(=O)O)NC(=O)CNC(=O)[C@H](CCCN=C(N)N)NC1=O` the figure was 0.002 µM.
To `N=C(N)NCCC[C@@H]1NC(=O)CNC(=O)CS(=O)(=O)C[C@@H](C(=O)O)NC(=O)[C@H](CC(=O)O)NC(=O)CNC1=O` belongs 0.018 µM; to `N=C(N)NCCC[C@@H]1NC(=O)[C@H](CCC(N)=O)NC(=O)CSC[C@@H](C(=O)O)NC(=O)[C@H](CC(=O)O)NC(=O)CNC1=O`, 0.043 µM; to `CSCC[C@H]1NC(=O)CSC[C@@H](C(=O)O)NC(=O)[C@H](CC(=O)O)NC(=O)CNC(=O)[C@H](CCCNC(=N)N)NC1=O`, 0.028 µM.
On to `N=C(N)NCCC[C@@H]1NC(=O)[C@@H](CO)NC(=O)CSC[C@@H](C(=O)O)NC(=O)[C@H](CC(=O)O)NC(=O)CNC1=O`, for which the IC50 came out at 0.022 µM.
To `N=C(N)NCCC[C@@H]1NC(=O)[C@@H](CCCCN)NC(=O)CSC[C@@H](C(=O)O)NC(=O)[C@H](CC(=O)O)NC(=O)CNC1=O` belongs 0.02 µM; to `N=C(N)NCCC[C@@H]1NC(=O)CNC(=O)[C@H](Cc2ccccc2)SC[C@@H](C(=O)O)NC(=O)[C@H](CC(=O)O)NC(=O)CNC1=O`, 0.014 µM; to `N=C(N)NCCC[C@@H]1NC(=O)CCNC(=O)CSC[C@@H](C(=O)O)NC(=O)[C@H](CC(=O)O)NC(=O)CNC1=O`, 0.012 µM.
With `N=C(N)NCCC[C@@H]1NC(=O)[C@H](Cc2cnc[nH]2)NC(=O)CSC[C@@H](C(=O)O)NC(=O)[C@H](CC(=O)O)NC(=O)CNC1=O` the figure was 0.003 µM.
With `N=C(N)NCCC[C@@H]1NC(=O)[C@@H](CCC(=O)O)NC(=O)CSC[C@@H](C(=O)O)NC(=O)[C@H](CC(=O)O)NC(=O)CNC1=O` the figure was 0.26 µM.
In turn, `CC(=O)NCC(=O)N[C@@H](CCCNC(=N)N)C(=O)NCC(=O)N[C@@H](CC(=O)O)C(=O)N[C@H](C(N)=O)C(C)C` (Ac-GRGDV-NH2) registered an IC50 of 0.434 µM.
To `CC(=O)NCC(=O)N[C@@H](CCCNC(=N)N)C(=O)NCC(=O)N[C@@H](CC(=O)O)C(=O)N[C@H](C(=O)O)C(C)C` (Ac-GRGDV-OH) belongs 0.012 µM; to `N=C(N)NCCC[C@@H]1NC(=O)[C@H](CC(=O)O)NC(=O)C[S+]([O-])C[C@@H](C(=O)O)NC(=O)[C@H](CC(=O)O)NC(=O)CNC1=O` (some centres undefined) (DRGD[Cys(O)(CH2CO)]-OH; lactam N-5), 0.006 µM.
To `NCC(=O)N[C@@H](CCCN=C(N)N)C(=O)NCC(=O)N[C@@H](CC(=O)O)C(=O)N[C@@H](CC(=O)O)C(=O)O` (H-GRGDD-OH) belongs 0.231 µM.
In turn, `CC(C)C[C@H](NC(=O)[C@H](CC(=O)O)NC(=O)CNC(=O)[C@H](CCCN=C(N)N)NC(=O)CN)C(=O)O` (H-GRGDL-OH) displayed an IC50 of 0.5 µM. Against the preceding molecule, the IC50 is about 2.2-fold higher.
`CC(C)[C@H](NC(=O)[C@H](CC(=O)O)NC(=O)CNC(=O)[C@H](CCCN=C(N)N)NC(=O)CN)C(=O)O` (H-GRGDV-OH): 0.03 µM corresponded to half-maximal inhibition (IC50). This IC50 lies about 17-fold lower than the previous one.
On to `NCC(=O)N[C@@H](CCCN=C(N)N)C(=O)NCC(=O)N[C@@H](CC(=O)O)C(=O)N[C@@H](Cc1ccc(O)cc1)C(=O)O` (H-GRGDY-OH), for which half-maximal inhibition (IC50) was put at 0.24 µM. Against the preceding molecule, the IC50 is about 8-fold higher.
For the molecule `CC(C)C[C@H](NC(=O)[C@H](CC(=O)O)NC(=O)CNC(=O)[C@@H](N)CCCN=C(N)N)C(=O)O` (H-RGDL-OH), half-maximal inhibition (IC50) was put at 0.105 µM.
With `NC(N)=NCCC[C@H](N)C(=O)NCC(=O)N[C@@H](CC(=O)O)C(=O)N[C@@H](Cc1ccc(O)cc1)C(=O)O` (H-RGDY-OH), the 50% inhibitory concentration (IC50) is 0.07 µM.
For `C[C@@H](O)[C@@H]1Nc2cccc(c2)CCSC[C@@H](C(=O)O)NC(=O)[C@H](CC(=O)O)NC(=O)CNC(=O)[C@H](CCCN=C(N)N)NC1=O` (H-[X1]RGDC-OH; thioether 1-5), the IC50 was 0.0017 µM.
With `C[C@H](O)[C@H]1Nc2cccc(c2)CCSC[C@@H](C(=O)O)NC(=O)[C@H](CC(=O)O)NC(=O)CNC(=O)[C@H](CCCN=C(N)N)NC1=O` (H-[X2]RGDC-OH; thioether 1-5) the figure was 0.007 µM; with `N=C(N)NCCC[C@@H]1NC(=O)[C@H](Cc2ccc(O)cc2)NC(=O)C[S+]([O-])C[C@@H](C(N)=O)NC(=O)[C@H](CC(=O)O)NC(=O)CNC1=O` (some centres undefined) (YRGD[Cys(O)(CH2CO)]-NH2; lactam N-5), 0.0045 µM; with `N=C(N)NCCC[C@@H]1NC(=O)CNC(=O)C(c2cccc3ccccc23)SC[C@@H](C(=O)O)NC(=O)[C@H](CC(=O)O)NC(=O)CNC1=O` (stereo in doubt; 17A), 0.0053 µM.
Molecule `N=C(N)NCCC[C@@H]1NC(=O)CNC(=O)C(c2cccc3ccccc23)SC[C@@H](C(=O)O)NC(=O)[C@H](CC(=O)O)NC(=O)CNC1=O` (stereo in doubt; 17B) displayed an IC50 of 0.0014 µM.
`N=C(N)NCCC[C@@H]1NC(=O)CNC(=O)C(c2ccccc2)SC[C@@H](C(=O)O)NC(=O)[C@H](CC(=O)O)NC(=O)CNC1=O` (stereo in doubt; 18A) yielded an IC50 of 0.015 µM.
To `N=C(N)NCCC[C@@H]1NC(=O)CNC(=O)C(c2ccccc2)SC[C@@H](C(=O)O)NC(=O)[C@H](CC(=O)O)NC(=O)CNC1=O` (stereo in doubt; 18B) belongs 0.0005 µM; to `N=C(N)NCCC[C@@H]1NC(=O)CNC(=O)C(c2ccc(-c3ccccc3)cc2)SC[C@@H](C(=O)O)NC(=O)[C@H](CC(=O)O)NC(=O)CNC1=O` (stereo in doubt; 19A), 0.005 µM.
